Consider 16 molecules from ChEMBL document CHEMBL1144339, “Synthesis and activity of oleanolic acid derivatives, a novel class of inhibitors of osteoclast formation” (2005).

The structures appear in SMILES notation.

The assay has as its system Osteoclast-like. Briefly: Percent inhibition of tartrate resistant acid phosphatase positive osteoclast like multinucleated cells formation by 1-alpha, 25-dihydroxy vitamin D3 in mouse bone marrow cells. It counts as functional. Set-up: concentration or dose not given beside the values. A digest of the protocol:
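Run as a co-culture assay. Formation of osteoclast-like multinucleated cells was induced with 1α,25-dihydroxy vitamin D₃.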
In general, Inhibition refers to how much of the control response was suppressed. On to `CC1(C)CC[C@]2(C(=O)NCC(=O)O)CC[C@]3(C)C(=CC(=O)[C@@H]4[C@@]5(C)CC[C@H](O)C(C)(C)C5CC[C@]43C)[C@@H]2C1` (stereo partly specified), for which the Inhibition amounted to 83.3%.

`CC1(C)CC[C@]2(C(=O)N3CCCC3C(=O)O)CC[C@]3(C)C(=CC[C@@H]4[C@@]5(C)CC[C@H](O)C(C)(C)C5CC[C@]43C)[C@@H]2C1` (stereo partly specified) registered an Inhibition of 21%.

Molecule `CCC(C)C(NC(=O)[C@]12CCC(C)(C)C[C@H]1C1=CC(=O)[C@@H]3[C@@]4(C)CC[C@H](O)C(C)(C)C4CC[C@@]3(C)[C@]1(C)CC2)C(=O)O` (stereo partly specified) yielded an Inhibition of 62%.

`CC(NC(=O)[C@]12CCC(C)(C)C[C@H]1C1=CC[C@@H]3[C@@]4(C)CC[C@H](O)C(C)(C)C4CC[C@@]3(C)[C@]1(C)CC2)C(=O)O` (stereo partly specified) showed an Inhibition of 87.8%.

Molecule `CC1(C)CC[C@]2(C(=O)NC(Cc3ccccc3)C(=O)O)CC[C@]3(C)C(=CC(=O)[C@@H]4[C@@]5(C)CC[C@H](O)C(C)(C)C5CC[C@]43C)[C@@H]2C1` (stereo partly specified) gave an Inhibition of 36.5%.

As for `CC1(C)CC[C@]2(C(=O)N3CCCC3C(=O)O)CC[C@]3(C)C(=CC(=O)[C@@H]4[C@@]5(C)CC[C@H](O)C(C)(C)C5CC[C@]43C)[C@@H]2C1` (stereo partly specified), the Inhibition was 40.3%.

The molecule `CC1(C)CC[C@]2(C(=O)O)CC[C@]3(C)C(=CC(=O)[C@@H]4[C@@]5(C)CC[C@H](O)C(C)(C)C5CC[C@]43C)[C@@H]2C1` (stereo partly specified) gave an Inhibition of 38.5%.

Take `CCC(C)C(NC(=O)[C@]12CCC(C)(C)C[C@H]1C1=CC[C@@H]3[C@@]4(C)CC[C@H](O)C(C)(C)C4CC[C@@]3(C)[C@]1(C)CC2)C(=O)O` (stereo partly specified): the Inhibition was 53.5%.

The molecule `CC(NC(=O)[C@]12CCC(C)(C)C[C@H]1C1=CC(=O)[C@@H]3[C@@]4(C)CC[C@H](O)C(C)(C)C4CC[C@@]3(C)[C@]1(C)CC2)C(=O)O` (stereo partly specified) displayed an Inhibition of 76.3%.

On to `CC(C)CC(NC(=O)[C@]12CCC(C)(C)C[C@H]1C1=CC(=O)[C@@H]3[C@@]4(C)CC[C@H](O)C(C)(C)C4CC[C@@]3(C)[C@]1(C)CC2)C(=O)O` (stereo partly specified), for which the Inhibition is given as 69.5%.

`CC(C)CC(NC(=O)[C@]12CCC(C)(C)C[C@H]1C1=CC[C@@H]3[C@@]4(C)CC[C@H](O)C(C)(C)C4CC[C@@]3(C)[C@]1(C)CC2)C(=O)O` (stereo partly specified) registered an Inhibition of 51.2%.

The molecule `CC1(C)CC[C@]2(C(=O)O)CC[C@]3(C)C(=CC[C@@H]4[C@@]5(C)CC[C@H](O)C(C)(C)C5CC[C@]43C)[C@@H]2C1` (stereo partly specified) returned an Inhibition of 27.6%.

Turning to `CC(C)C(NC(=O)[C@]12CCC(C)(C)C[C@H]1C1=CC(=O)[C@@H]3[C@@]4(C)CC[C@H](O)C(C)(C)C4CC[C@@]3(C)[C@]1(C)CC2)C(=O)O` (stereo partly specified), the Inhibition is 59%.

The molecule `CC(C)C(NC(=O)[C@]12CCC(C)(C)C[C@H]1C1=CC[C@@H]3[C@@]4(C)CC[C@H](O)C(C)(C)C4CC[C@@]3(C)[C@]1(C)CC2)C(=O)O` (stereo partly specified) yielded an Inhibition of 41.3%.

As for `CC1(C)CC[C@]2(C(=O)NCC(=O)O)CC[C@]3(C)C(=CC[C@@H]4[C@@]5(C)CC[C@H](O)C(C)(C)[C@@H]5CC[C@]43C)[C@@H]2C1`, the Inhibition is 61.5%.

Consider `CC1(C)CC[C@]2(C(=O)NC(Cc3ccccc3)C(=O)O)CC[C@]3(C)C(=CC[C@@H]4[C@@]5(C)CC[C@H](O)C(C)(C)C5CC[C@]43C)[C@@H]2C1` (stereo partly specified), for which the Inhibition was found to be 16.3%.
